Laboratory results: ChEMBL document CHEMBL4513216, “Probing the Open Global Health Chemical Diversity Library for Multistage-Active Starting Points for Next-Generation Antimalarials” (ACS Infect Dis, 2020)

Test: Toxicity liver stage against HepG2, at 10uM
Type: cell-based
Design: test concentration 10 uM, cell line HepG2-A16-CD81EGFP
Conditions: human, HepG2-A16-CD81EGFP cells; read-out: INHIBITION
Outline: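 Uninfected HepG2-A16-CD81EGFP cells, 3 × 10^3 per well, 1536-well, plated on prespotted compound at 10 μM final, parasite-free screening media added to match infected plates; puromycin 10 μM positive, DMSO 0.5% negative; run in parallel with 48 h PbLuc assay at 37 °C, 5% CO2; viability by CellTiter-Glo luminescence, normalized to controls.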

SMILES	cytotoxicity at 10 µM [%]
CC(C)(C)C1CC(=O)Nc2c1cnn2Cc1ccco1 (stereo not given)	-2.17
c1cncc(CNCCc2cccs2)c1	-5.68
Cn1nc(C2CCN(CC(=O)NC3CC3)CC2)n(-c2ccccc2)c1=O	-22.3
COc1ccc(C[C@H]2CN(C(=O)c3cc(C)no3)CC[C@H]2OC)cc1	6
O=C(NCc1cccs1)c1nc2c(o1)CN(c1ncccn1)C2	-0.664
Cc1ccc(N2CCCC3(COCCN(c4cnccn4)C3)C2)nn1 (stereo not given)	-139
COc1ccc(Cl)cc1CNCCCn1ccnc1	8.32
COCCNC(=O)C1CCCN(c2ccc3nncn3n2)C1 (stereo not given)	-0.302
Cc1nc(N2CCCC2)nc2c1CCN(C(=O)CC1CC1)CC2	-9.6
O=C(c1cccc(O)n1)N1CCC(O)(CN2CCC(F)(F)CC2)C1 (stereo not given)	4.16
CC(=O)N1CCC(c2nccnc2Nc2cnccn2)CC1	4.51
CCc1cc(C(=O)N2CCCC2c2nc(C)c(CC)c(O)n2)on1 (stereo not given)	-14.2
CC(=O)N1CCC(Oc2cccc(C#N)c2)CC1	6.35
COc1ccccc1CCNC(=O)NCC(=O)Nc1cccnc1	-15.2
CNC(=O)CN1CCC(CN(C)Cc2ccncc2Cl)CC1	-2.87
NC(=O)c1cn(CC2CCC2)c(C2CC2)n1	12.8
CC(=O)NCc1ccc(S(=O)(=O)NC(=O)c2ccc3c(c2)COC3)cc1	6.42
N#CCCN(CC1CC1)S(=O)(=O)c1cccc(Cl)c1	9.09
Cc1cc(N(C)C)nc(N2CCCC2c2cccnc2)n1 (stereo not given)	-14.1
Cc1cc(CN(C2CC2)C(C)C(C)C)on1 (stereo not given)	-0.212
Cc1cc(Cn2cc(C#N)c(=O)c3ccccc32)on1	8.83
O=C(CCNC(=O)NC1CCN(C2CC2)CC1)NCc1ccccc1	-0.769

SMILES	cytotoxicity at 10 µM [%]
CCOc1ccc2cc(C(=O)NCCNc3ccc(C)nn3)[nH]c2c1	1.64
CCOc1cc(F)ccc1NC(=O)N(C(C)CS(C)(=O)=O)C1CC1 (stereo not given)	4.11
COc1cc(C(=O)N2CCCC2CC(=O)c2cnn(C)c2)ccc1F (stereo not given)	-4.62
CC1CCN(C(=O)c2ccc(N(C)Cc3cnn(C)c3)nc2)CC1	-13.8
CC1CCN(C(=O)NCCc2cc(F)ccc2F)C1 (stereo not given)	0.154
O=C(CCc1ccccc1)N1CCN(C(=O)c2ccc[nH]2)CC1	-5.04
CN(CCC(=O)NC1CC1)Cc1ccc(Cl)s1	7.83
Cc1cc(NC(=O)CN2CCc3c(nc(C(C)C)n3C)C2)on1	-3.17
CN(Cc1nc2ccsc2c(=O)[nH]1)CC1CCCCC1	-1.05
O=C(c1cccnc1)N1CCN(c2ccnc3ccsc23)CC1	5.77
COc1ccccc1CC(C)(C)NC(=O)CC(F)(F)F	6.08
CC(C)(CCS(C)(=O)=O)CNC(=O)NC1CCCC1(C)C (stereo not given)	6.7
Fc1ccc(-c2cnc(CNC3CCc4ncnn4C3)o2)cc1 (stereo not given)	-0.174
CC1CCN(CC(=O)NC(C#N)c2cnn(-c3ccccc3)c2)CC1 (stereo not given)	0.724
CN(C)C1(CNC(=O)Cc2ccc(F)cc2)CCOCC1	6.03
Cc1cc(C)c(C(=O)NCCNc2ncnc3ccccc23)c(=O)[nH]1	21
CCc1nncn1CCNC(=O)Nc1ccc2c(c1)CCCO2	1.79
O=C(NCCCOCC1CCCO1)c1cccnc1N1CCCC1 (stereo not given)	12.4
COCC1c2nnn(C)c2CCN1C(=O)Cc1ccccn1 (stereo not given)	-97.1
CC(C)NC(=O)c1cc2c(s1)CCN2c1ncccn1	-123
Cc1cc(C)c2[nH]c(C(=O)NCCN3CCCC3=O)c(C)c2c1	2.49
CC(C)c1nccc(-c2nccn2CCN(C)S(C)(=O)=O)n1	7.53

SMILES	cytotoxicity at 10 µM [%]
CCCc1nc(CN(CC)Cc2ccc(S(C)(=O)=O)cc2)no1	-16.9
Cc1cc(CN(C)C(C(=O)O)c2cccc(C(F)(F)F)c2)on1 (stereo not given)	-6.33
CCCn1ccnc1CN1CCc2[nH]cnc2C1Cc1ccccc1 (stereo not given)	-15.8
COc1cccc(CN2CCN(C(=O)Nc3nc(C)ns3)CC2=O)c1	-3.05
CN(C)CC1(O)CCCN(C(=O)Cn2nc3ccccc3n2)CC1 (stereo not given)	-8.14
CCc1nn(C)c(Cl)c1CN(CC)Cc1cnn(CC)c1	4.36
CCNc1ncc(C(=O)NC2COC3(CCCC3)C2)cn1 (stereo not given)	-4.53
O=C(c1cccc(Cl)c1)N1CCCC(Nc2ccc(F)cc2)C1 (stereo not given)	-7.05
C[C@@H]1CN(CCC(=O)NCc2ccccc2Cl)C[C@@]1(O)C1CC1	2.75
Cc1nc(C(C)C)sc1C(=O)N1CCN(C2CCSCC2)CC1	6.62
O=C(NCCSc1cnn[nH]1)c1c[nH]nc1C1CCCCC1	-5.03
Cc1nc(CCCN2CCOCC2)n(Cc2ccc(F)cc2)n1	1.69
CCOc1ccccc1CN(C)C(=O)CN1C(=O)OC[C@@H]1C(C)C	-2.24
CCCn1cnnc1CN(C)C(=O)C1CCCN(C2CCN(C)CC2)C1 (stereo not given)	-6.58
CSCCCN1CCCC(Cn2ccnc2)C1 (stereo not given)	5.07
O=C(CCCc1ccc(F)cc1)N1C[C@@H](CN2CCOCC2)[C@@H](CO)C1	-11.8
COCc1ccc(CNc2cncc(-n3cccn3)n2)cc1	6
CC(C)(C)c1ncc(C(=O)NCCNC(=O)c2ccco2)s1	-1.98
Cc1nc(CN2CCCC(N(C)CC3CCCC3)C2)no1 (stereo not given)	-7.3
COc1ccc(Cl)cc1C(=O)NCCNc1cnccn1	-8.35
Cc1nc(C)n(CC2CCCN2CCc2ccncc2)n1 (stereo not given)	-7.3
COCCOc1ccc(NC(=O)C2CC(=O)N(C(C)C)C2)cn1 (stereo not given)	-17.6

SMILES	cytotoxicity at 10 µM [%]
CCC(O)CN1CCN(C(=O)c2cccn2Cc2ccncc2)CC1 (stereo not given)	-13
Cc1nc(CN(C)C2CCCN(c3cccnn3)C2)oc1C (stereo not given)	-12.4
OCC1CCCN1c1cc(NCc2cccc3cccnc23)ncn1 (stereo not given)	-15.6
CN(C)c1ncccc1C(=O)N1CCCC1Cn1cccn1 (stereo not given)	-2.83
CC(C)CCc1nc(CNCC2CN(C)CCO2)cs1 (stereo not given)	-15.2
CC(C)c1n[nH]c(C2CN(CCc3cccs3)CCO2)n1 (stereo not given)	-4.57
Cc1ccc(C(=O)NC2CCN(C(=O)Nc3ccccn3)CC2)s1	-4.54
CCCN1CCN(C(=O)Cc2nc(-c3ccco3)oc2C)CC1	-6.14
CCc1nnc(CN2CCN(C(=O)c3cc4ccccc4[nH]3)CC2)o1	-0.385
CC(C)N(C)Cc1cnc2n1CCN(Cc1cccc(F)c1)C2	-2.92
CCN(C)c1ncnc2c1CCN(C(=O)N1CCCC1)CC2	-6.9
CCn1nnc2c1C(COCCN(C)C)CN(Cc1ccc(C)s1)C2 (stereo not given)	4.44
O=S1(=O)NCC2(CCN(c3ncccn3)CC2)COc2ccccc21	-1.34
CN(C)C1CC2(CCN(C(=O)c3csnn3)CC2)c2ccccc21 (stereo not given)	-138
NC(C(=O)N1CCSc2ccccc2C1)c1ccccc1 (stereo not given)	4.59
c1csc(CN2Cc3nccn3CC(Cn3cncn3)C2)c1 (stereo not given)	-136
Cc1cnc(N2CCc3c(cnc(C)c3C(=O)O)C2)nc1	8.1
O=C1CCC2(CCN(Cc3ccc(F)cc3)CC2)N1CCN1CCCC1	-4.72
Cc1ccoc1C1=NNC(=CN2CCn3c(C)nnc3C2)O1	-16.4
